In brackets after ≈: the same amount, converted by molar mass.
Columns and labels:
Type in all cases: functional
Neisseria gonorrhoeae [1] = assay: Antibacterial activity against Neisseria gonorrhoeae harboring wild-type penA and GS A102S mutant genes by Etest method
In short: (§1)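 Penicillin G MIC (µg/ml) by E-test gradient strip on chocolate agar plus PolyVitex, read where the inhibition zone meets the strip. Test organisms were clinical gonococcal isolates from New Caledonia, grouped by genotype. Archival chromosomally mediated resistant isolates and 12 WHO reference strains served as controls.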

Neisseria gonorrhoeae [2] = assay: Antibacterial activity against Neisseria gonorrhoeae by disk agar diffusion method
In short: (§2)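 Clinical isolates were collected from sexually transmitted infections in New Caledonia over nearly 3 years. They were tested in vitro against conventional antibiotics by disk agar diffusion. Archival chromosomally mediated resistant isolates and 12 reference strains served as controls: WHO-C, -G, -L, -M, -O, -P and 07QA-01 to 07QA-06.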

Neisseria gonorrhoeae [3] = assay: Antibacterial activity against Neisseria gonorrhoeae harboring wild-type GA and wild-type penA genes by Etest method; in short: as §1
Neisseria gonorrhoeae [4] = assay: Antibacterial activity against Neisseria gonorrhoeae harboring KD gene by disk agar diffusion method
In short: (§3)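 Clinical N. gonorrhoeae isolates from sexually transmitted infections in New Caledonia, collected over about 3 years. Susceptibility to conventional antibiotics was tested by disk agar diffusion, and beta-lactamase production by nitrocefin discs. Archival chromosomally mediated resistant isolates and WHO reference strains (WHO-C, -G, -L, -M, -O, -P; 07QA-01 to -06) served as controls.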

Neisseria gonorrhoeae [5] = assay: Antibacterial activity against Neisseria gonorrhoeae harboring GS A102S mutant gene by disk agar diffusion method; in short: as §3
Neisseria gonorrhoeae [6] = assay: Antibacterial activity against Neisseria gonorrhoeae harboring wild-type GA and Asp-345a insertion in penA genes by Etest method; in short: as §1
Neisseria gonorrhoeae [7] = assay: Antibacterial activity against Neisseria gonorrhoeae harboring Asp-345a insertion in penA and DA G101D mutant genes by Etest method; in short: as §1
Neisseria gonorrhoeae [8] = assay: Antibacterial activity against Neisseria gonorrhoeae harboring wild-type ponA gene by disk agar diffusion method; in short: as §3
Neisseria gonorrhoeae [9] = assay: Antibacterial activity against Neisseria gonorrhoeae harboring GS gene by disk agar diffusion method; in short: as §3
Neisseria gonorrhoeae [10] = assay: Antibacterial activity against Neisseria gonorrhoeae harboring wild-type GA gene by disk agar diffusion method; in short: as §3
Neisseria gonorrhoeae [11] = assay: Antibacterial activity against Neisseria gonorrhoeae assessed as intermediate-resistant isolates by disk agar diffusion method; in short: as §3
Neisseria gonorrhoeae [12] = assay: Antibacterial activity against Neisseria gonorrhoeae harboring porB1a gene by disk agar diffusion method; in short: as §3
Neisseria gonorrhoeae [13] = assay: Antibacterial activity against Neisseria gonorrhoeae harboring ponA L421P mutant gene by disk agar diffusion method; in short: as §3
Neisseria gonorrhoeae [14] = assay: Antibacterial activity against Neisseria gonorrhoeae harboring porB1b and DA G101D mutant genes by disk agar diffusion method; in short: as §3
Neisseria gonorrhoeae [15] = assay: Antibacterial activity against Neisseria gonorrhoeae harboring wild-type penA and porB1a genes by Etest method; in short: as §1
Neisseria gonorrhoeae [16] = assay: Antibacterial activity against Neisseria gonorrhoeae harboring wild-type penA and DA G101D mutant genes by Etest method; in short: as §1
Neisseria gonorrhoeae [17] = assay: Antibacterial activity against Neisseria gonorrhoeae harboring Asp-345a insertion in penA and porB1a genes by Etest method; in short: as §1
Neisseria gonorrhoeae [18] = assay: Antibacterial activity against Neisseria gonorrhoeae assessed as susceptible isolates by disk agar diffusion method; in short: as §2

CC1(C)S[C@@H]2[C@H](NC(=O)Cc3ccccc3)C(=O)N2[C@H]1C(=O)O [PENICILLIN G]
MIC (Neisseria gonorrhoeae [1]): 0.156 µg/mL (≈ 0.467 µM)
MIC (Neisseria gonorrhoeae [2]): 0.064 µg/mL (≈ 0.191 µM)
MIC (Neisseria gonorrhoeae [3]): 0.017 µg/mL (≈ 0.0508 µM)
MIC (Neisseria gonorrhoeae [4]): 1 µg/mL (≈ 2.99 µM)
MIC (Neisseria gonorrhoeae [5]): 0.155 µg/mL (≈ 0.464 µM)
MIC (Neisseria gonorrhoeae [6]): 0.081 µg/mL (≈ 0.242 µM)
MIC (Neisseria gonorrhoeae [7]): 0.133 µg/mL (≈ 0.398 µM)
MIC (Neisseria gonorrhoeae [8]): 0.067 µg/mL (≈ 0.2 µM)
MIC (Neisseria gonorrhoeae [9]): 0.63 µg/mL (≈ 1.88 µM)
MIC (Neisseria gonorrhoeae [10]): 0.037 µg/mL (≈ 0.111 µM)
Activity (Neisseria gonorrhoeae [11]): 39.9%
MIC (Neisseria gonorrhoeae [12]): 0.031 µg/mL (≈ 0.0927 µM)
MIC (Neisseria gonorrhoeae [13]): 0.059 µg/mL (≈ 0.176 µM)
MIC (Neisseria gonorrhoeae [14]): 0.016 µg/mL (≈ 0.0478 µM)
MIC (Neisseria gonorrhoeae [15]): 0.011 µg/mL (≈ 0.0329 µM)
MIC (Neisseria gonorrhoeae [16]): 0.016 µg/mL (≈ 0.0478 µM)
MIC (Neisseria gonorrhoeae [17]): 0.07 µg/mL (≈ 0.209 µM)
Activity (Neisseria gonorrhoeae [18]): 60.1%

From ChEMBL document CHEMBL1671866, “Genotyping as a tool for antibiotic resistance surveillance of Neisseria gonorrhoeae in New Caledonia: evidence of a novel genotype associated with reduced penicillin susceptibility” (2008)
